Test results taken from article PMC11064185 (ACS Omega, 2024).

What was measured:
α-glucosidase = α-glucosidase (Saccharomyces cerevisiae, UniProt P53341); test: affinity ultrafiltration UPLC–Q-TOF–MS/MS screening, binding rate; settings: peak area reduction in CGB extract after ultrafiltration
Outline: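 95% ethanol reflux extract of whole herb: three 3 h extractions at 1:13 m/v, then concentrated and dried. Extract incubated with yeast α-glucosidase and ultrafiltered on a 10 kDa membrane. Bound ligands released from the retentate with methanol and identified by UPLC-Q-TOF-MS/MS.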

[1] = molecular target: Saccharomyces cerevisiae α-glucosidase (Saccharomyces cerevisiae, UniProt P53341); test: α-glucosidase inhibition assay; type: biochemical
Sequence of Saccharomyces cerevisiae α-glucosidase (P53341 whole entry): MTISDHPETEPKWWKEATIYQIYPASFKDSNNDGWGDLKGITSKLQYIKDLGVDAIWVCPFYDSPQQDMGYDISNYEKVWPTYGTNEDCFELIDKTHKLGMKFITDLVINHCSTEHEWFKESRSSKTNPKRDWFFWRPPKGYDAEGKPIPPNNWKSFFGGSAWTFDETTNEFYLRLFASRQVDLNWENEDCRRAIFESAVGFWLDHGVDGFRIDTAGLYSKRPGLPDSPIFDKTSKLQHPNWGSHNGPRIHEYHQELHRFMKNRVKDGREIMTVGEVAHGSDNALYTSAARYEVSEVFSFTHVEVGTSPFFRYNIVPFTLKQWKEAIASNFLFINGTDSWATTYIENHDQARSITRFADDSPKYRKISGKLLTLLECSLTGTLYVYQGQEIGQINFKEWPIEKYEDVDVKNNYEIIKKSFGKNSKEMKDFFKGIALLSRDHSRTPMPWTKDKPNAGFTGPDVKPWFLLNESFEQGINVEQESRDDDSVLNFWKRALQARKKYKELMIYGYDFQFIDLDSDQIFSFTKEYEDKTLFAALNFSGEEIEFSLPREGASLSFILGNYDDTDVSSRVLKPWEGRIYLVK

Sequence of α-glucosidase (P53341 whole entry): as above

AD (affinity degree, binding rate to α-glucosidase) (α-glucosidase)	IC50 [1]	Compound
17.2%	436.35 ± 0.01 µM	COc1c(-c2ccc(O)c(O)c2)oc2cc(O)cc(O)c2c1=O [3-O-methylquercetin]
23.4%	1072.4 ± 0.54 µM	O=c1c(O[C@@H]2O[C@H](CO)[C@H](O)[C@H](O)[C@H]2O)c(-c2ccc(O)c(O)c2)oc2cc(O)cc(O)c12 [hyperoside]
12.4%	–	O=c1c(O)c(-c2ccc(O)c(O)c2)oc2cc(O)cc(O)c12 [quercetin]
